Bioassay records: PubChem, Broad Institute
AF4-AF9 inh – inhibitors of human MLL-AF4/AF9 interaction; P42568; AlphaScreen, biotin-AF4 peptide binding to FLAG-AF9; inhibition, % at 10 µM; 0.47% of 350,000 active;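 active = every replicate reaching a set inhibition limit, whatever the replicate mean, cut at about 25% in these data; inconclusive = mean inhibition reaches that limit but some replicates miss it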;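 note: 0% = plate neutral control median and 100% = total signal loss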
Target sequence (P42568 whole entry, looked up): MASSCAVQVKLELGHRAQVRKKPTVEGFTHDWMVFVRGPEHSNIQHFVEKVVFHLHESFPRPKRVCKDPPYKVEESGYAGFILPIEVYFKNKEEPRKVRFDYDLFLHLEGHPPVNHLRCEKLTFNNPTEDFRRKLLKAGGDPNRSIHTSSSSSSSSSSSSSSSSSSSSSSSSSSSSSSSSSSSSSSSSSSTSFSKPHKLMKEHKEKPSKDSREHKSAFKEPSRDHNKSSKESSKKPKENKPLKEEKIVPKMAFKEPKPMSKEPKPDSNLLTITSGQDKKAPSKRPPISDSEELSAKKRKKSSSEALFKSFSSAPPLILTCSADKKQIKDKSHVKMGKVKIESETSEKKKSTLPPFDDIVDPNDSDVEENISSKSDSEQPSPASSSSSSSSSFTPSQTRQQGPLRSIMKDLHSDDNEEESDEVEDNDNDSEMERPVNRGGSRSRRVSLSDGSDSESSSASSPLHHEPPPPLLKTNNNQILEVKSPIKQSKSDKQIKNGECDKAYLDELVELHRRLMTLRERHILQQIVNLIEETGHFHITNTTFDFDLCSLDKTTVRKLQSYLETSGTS
EWS-Fli block – blocks EWS/Fli oncoprotein-driven transcription. A673 NR0B1-luciferase reporter, viability-normalised. inhibition, % at 12.6 µM. 0.67% of 350,000 active. AID 651661;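 active = mean inhibition of at least 50% after viability correction, with every replicate also passing that limit; inconclusive = mean reaches 50% but only one of two replicates passes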;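 note: firefly luciferase signal divided by Alamar Blue viability fluorescence both relative to DMSO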
PAX8 reporter – lowers PAX8-driven luciferase in RMG-I cells. RMG-I TPO-luciferase reporter, SteadyGlo, 24 h. inhibition, % at 12.6 µM. 1.2% of 360,000 active. AID 652154;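 active = mean replicate inhibition at least 60% with every replicate also reaching 60%; inconclusive = only one of the two criteria is met; inactive = mean below 60% and not all replicates reaching 60%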;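 note: luciferase light reporting Pax8 driven TPO promoter activity; plate controls were median of neutral control wells for no effect and mitoxantrone controls for full effect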
N-glyco inh – N-linked glycosylation inhibition | D54 ERlucT glycosylation luciferase reporter, 24 h; percent of 100 nM tunicamycin response | reporter increase, % at 12.5 µM | 0.23% of 360,000 active | AID 588692;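 active = mean luciferase reporter signal, scaled so untreated is 0 and the glycosylation-blocking control 100, at or above a set limit in every replicate; inconclusive = mean reaches the limit but not every replicate does; inactive = mean below the limit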;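 note: luciferase carries N-glycosylation sites so blocking glycosylation raises the light; 0% = median of neutral control wells and 100% = median of 100 nM tunicamycin wells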
Env fusion inh – blocks HIV Env-driven cell-cell fusion | HeLa-JRFL Env/CEM21 cell fusion, luciferase | inhibition, % at 12.3 µM | 1.1% of 360,000 active;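 active = mean replicate inhibition score of at least 50 and every replicate individually at or above 50; inconclusive = only one of the two criteria met; inactive = mean below 50 and not all replicates reaching 50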;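 note: 0% = plate neutral controls and 100% = maraviroc near 300 nM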
FN deposit inh – fibronectin deposition inhibition; AH1F fibroblasts, Alexa488-fibronectin deposition fluorescence, overnight; 0.086% of 350,000 active; inhibition, % at 12.6 µM; AID 743247;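 active = mean inhibition across replicates of 30% or more, regardless of how many single replicates reach that level; inconclusive = mean under 30% yet at least half of replicates reach 30%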;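 note: positive control wells lacked labelled fibronectin entirely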
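Measured by – fluorescence 485/525 nm · System – AH1F fibroblast monolayer, labelled fibronectin deposition · Amount – 10000 cells per well · Buffer or medium – serum-reduced DMEM (2% serum) · Doses – single dose, pinned · Also added – fluorescent fibronectin at 24 nM final · Schedule – 1 h cell attachment, overnight exposure to compound and label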
The depositor's hits bear a star; ? = inconclusive; nt = no result given; + = active, no number; [ ] = dose if it differs, or a comment. In the library only some 2.5% were active in any assay of this set; here they are far more common.

SMILES	AF4-AF9 inh	EWS-Fli block	PAX8 reporter	N-glyco inh	Env fusion inh	FN deposit inh
COc1ccc(NC(=O)N(C)C[C@H]2Oc3cc(C#CCC(C)C)ccc3S(=O)(=O)N([C@@H](C)CO)C[C@H]2C)cc1	1.5	26.0	12.9	nt	nt	nt
Cc1ccc(S(=O)(=O)c2nc(-c3ccccc3Br)oc2N(C)C)cc1	-2.3	nt	10.2	3.0	-16.4	nt
Cn1c(CCN2CCN(c3ccccn3)CC2)nc2cc(NC(=O)COc3ccc(Cl)cc3)ccc21	0.4	nt	66.8*	-5.6	10.8	2.6
CC(C)COC(=O)N(C)C[C@H]1OCc2ccccc2-c2c(n(C)c3ccccc23)C(=O)N([C@H](C)CO)C[C@H]1C	nt	nt	nt	nt	nt	3.8
C[C@@H]1CN([C@@H](C)CO)C(=O)c2cc(NS(=O)(=O)c3ccc(F)cc3)ccc2O[C@@H](C)CCCCO[C@H]1CN(C)C(=O)Nc1ccc(F)cc1	nt	28.4	6.3	nt	-212.0[16.7 µM]	19.5
CCc1ccc(N(C(=O)c2snc(C(N)=O)c2N)C(C(=O)NC2CCCC2)c2ccco2)cc1 (stereo not drawn)	0.5	5.2	-139.2	-0.6	55.9*	-1.3
C[C@H]1CN([C@@H](C)CO)C(=O)c2cccc(NC(=O)c3ccncc3)c2O[C@@H]1CN(C)C(=O)NC1CCCCC1	-1.2	-2.1	-4.4	nt	12.4[16.7 µM]	nt
COc1cccc(-c2ccc3c(c2)[C@H]2[C@H](CCN2C(=O)CC2CC2)[C@H](CO)N3C)c1	nt	-6.2	-12.3	nt	nt	-3.7
CC(=O)N(C)C[C@H]1Oc2ccc(N)cc2CC(=O)N(C)C[C@H]1C	nt	nt	nt	nt	nt	2.7
COc1cc(CNS(=O)(=O)c2ccc3c(c2)CC(C)N3C(=O)C2CCC2)cc(OC)c1OC (stereo not drawn)	1.2	8.9	19.1	-0.1	56.7*	8.9
Cc1ccc(S(=O)(=O)c2nc(-c3ccccc3Cl)oc2N(C)C)cc1	1.2	-0.9	-6.5	14.0	56.0*	nt
Cc1ccc(C2(C)NC(=O)N(CC(=O)c3ccc4c(c3)OCCO4)C2=O)cc1 (stereo not drawn)	-0.8	4.7	3.7	-2.2	nt	nt
COCc1cc(N2CCOCC2)nc(SCc2ccc(Cl)cc2)n1	-2.6	-4.4	1.1	-1.1	12.5	-5.8
Fc1cccc(Cc2c(-c3ccco3)nc3c4ccccc4ccn23)c1	9.3	-107.3	-104.6	-8.3	68.6*	9.2
FC(F)(Cl)c1nnc2ccc(Cl)nn12	-0.3	-7.8	74.1*	4.4	8.5	nt
Cc1cc(C)n(-c2ccc3cccc(NS(C)(=O)=O)c3n2)n1	nt	nt	nt	-8.0	60.4*	4.6
CCOC(=O)c1c(C)n(C)c2cc(Br)c(O)c(O)c12	-54.5	-17.7	-16.1	-0.5	-18.5	-10.2
CO[C@H]1CN(C)C(=O)c2cc(NC(=O)Nc3ccccc3F)ccc2OC[C@H](C)N(C)C[C@@H]1C	-2.0	-2.1	nt	nt	nt	-24.8
C[C@@H](C(=O)NCc1ccccc1)[C@@H]1C[C@@]1(C)[C@@H](NC(=O)OCc1ccccc1)c1ccccc1	-2.7	10.9	18.1	0.0	-26.0	-13.1
O=C(OCC(=O)N1CCN(C(=O)c2ccco2)CC1)c1cccc(S(=O)(=O)N2CCc3ccccc32)c1	-1.4	-4.5	100.6*	-1.9	-44.0	-2.6
Cc1ccc(S(=O)(=O)N[C@H]2CC[C@@H](CCNC(=O)C3CC3)O[C@@H]2CO)cc1	-2.8	-1.3	nt	nt	-1.9[16.7 µM]	-15.9
Cc1cccc(-c2nnc3n2N=C(c2ccccc2)CS3)c1	nt	nt	nt	9.8	-90.2	+
C[C@@H]1CN([C@@H](C)CO)C(=O)Cc2cc(N(C)C)ccc2O[C@H]1CN(C)Cc1ccc(Oc2ccccc2)cc1	nt	-15.5	81.5*	nt	34.0[16.7 µM]	nt
C[C@H](CO)N1C[C@H](C)[C@@H](CN(C)Cc2ccc3c(c2)OCO3)Oc2ccc(NS(=O)(=O)c3ccccc3)cc2CC1=O	12.3	15.9	28.2	nt	nt	1.2
CCCCCCOC(=O)C[N+](C)(C)CCOC1CC2CCC1(C)C2(C)C (stereo not drawn)	nt	nt	nt	1.7	-80.3	4.6
CCN(CC)c1nc(Nc2ccccc2)nc(Oc2ccc(=O)[nH]n2)n1	nt	nt	nt	-1.6	90.9*	12.1
C[C@H](CO)N1C[C@H](C)[C@@H](CN(C)Cc2ccccc2)OCCCC[C@H](C)Oc2ccc(NC(=O)Nc3ccc4c(c3)OCO4)cc2C1=O	20.3	63.7*	-15.3	nt	9.5[16.7 µM]	0.7
C[C@@H]1CN([C@@H](C)CO)C(=O)c2cc(NS(=O)(=O)c3ccc(F)cc3)ccc2O[C@@H]1CN(C)Cc1ccc(C(F)(F)F)cc1	0.9	75.3*	106.9*	nt	-39.8[16.7 µM]	nt
COc1ccc([Si](C)(C)[C@H]2[C@H](CCO)O[C@@]3(C(=O)N(Cc4cccc(NC(=O)[C@H](C)O)c4)c4ccccc43)[C@@H]2C)cc1	9.3	16.9	86.4*	nt	?	nt
